MrgX1 allo act = positive allosteric modulators of MrgX1, primary screen, HEK293 cells, Fluo-4 calcium flux; actives 0.63% (n = 310,000); Mas-related G-protein coupled receptor member X1 (Homo sapiens), Q96LB2; B-score at 10 µM; FDSS; stronger effect = higher value;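 active = plate-corrected calcium response at least 3 library SD above typical, normal starting fluorescence, not activating the receptor alone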;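 note: compound read alongside a low EC10 to EC30 dose of BAM8-22 agonist; peak minus trough fluorescence over baseline measured at the second addition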
Target sequence (Q96LB2 whole entry, looked up): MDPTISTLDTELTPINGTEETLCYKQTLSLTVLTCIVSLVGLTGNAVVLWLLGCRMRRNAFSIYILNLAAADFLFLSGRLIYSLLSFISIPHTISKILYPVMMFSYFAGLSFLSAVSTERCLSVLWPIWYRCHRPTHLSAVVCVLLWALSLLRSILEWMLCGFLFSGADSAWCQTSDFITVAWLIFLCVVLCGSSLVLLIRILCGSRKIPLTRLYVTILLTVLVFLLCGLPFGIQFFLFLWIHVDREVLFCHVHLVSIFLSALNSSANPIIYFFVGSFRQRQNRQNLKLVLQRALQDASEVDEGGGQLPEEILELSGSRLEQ
MrgX1 antag = antagonists of human MrgX1 receptor, primary screen, HEK293 cells, Fluo-4 calcium flux; Mas-related G-protein coupled receptor member X1 (Homo sapiens), Q96LB2; BAM8-22 antagonism; stronger effect = lower value; B-score at 10 µM; actives 1.3% (n = 310,000); AID 588676, 2011;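 active = calcium-response B-score plate-corrected more than 3 library SD below zero, starting fluorescence within 5 deviations, no agonist response on first addition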;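 note: peak minus trough fluorescence over baseline after final BAM8-22 challenge near maximal dose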
RGS4 pot = RGS4 potentiators or activators, primary screen, cell-based, HEK293 M3R inducible RGS4, calcium flux | carbachol calcium flux Fluo4; stronger effect = lower value | AID 463111, 2010 | actives 0.92% (n = 310,000) | B-score at 10 µM;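 active = B-score of the integrated calcium signal more than 4 SD below the library mean, with starting fluorescence not abnormally high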;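 note: negative B-score means reduced calcium response which marks RGS4 activation or potentiation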
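Material: Inducible-RGS4 HEK293 cells carrying M3 receptor; also added: carbachol at ECmax as muscarinic agonist stimulus; incubation: compound preincubation 20 min at room temperature before agonist; signal: Fluo4-AM (2 µM) calcium-flux fluorescence, kinetic read; measure: integrated calcium ratio converted to B score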
MrgX1 ag = agonists of human MrgX1 receptor, primary screen, HEK293 cells, Fluo-4 calcium flux; Fluo-4 calcium fluorescence, agonist mode; stronger effect = higher value; B-score at 10 µM; actives 0.44% (n = 310,000);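 active = calcium response B-score plate-corrected fluorescence ratio at least 3 library SD, with starting fluorescence B-score inside 5 SD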
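times = overnight plating, then 30 min 37 °C plus 30 min room-temperature dye loading | assay system = stable human MrgX1 HEK293 cell line | input = fifteen thousand cells per well | signal = kinetic calcium dye fluorescence, Fluo-4 NW | dosing = compound delivered in addition one of three | read-out = B-scored fluorescence response ratio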
RGS4 block = RGS4 inhibitors, primary screen, cell-based, HEK293 M3R inducible RGS4, calcium flux; Regulator of G-protein signaling 4 (Homo sapiens), P49798; Fluo-4 calcium flux; stronger effect = higher value; triggered by carbachol at its EC20; B-score at 10 µM; actives 0.45% (n = 310,000); AID 463165, 2010;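 active = B-score, a plate-corrected calcium signal, over three deviations above library mean, with baseline fluorescence within five deviations of library mean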;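 note: RGS4 expression induced by doxycycline in cells with stable M3 receptor; B-score is computed from the integrated fluorescence ratio over baseline after carbachol; higher B-score means a larger calcium signal and so more RGS4 inhibition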
Target sequence (P49798 whole entry, looked up): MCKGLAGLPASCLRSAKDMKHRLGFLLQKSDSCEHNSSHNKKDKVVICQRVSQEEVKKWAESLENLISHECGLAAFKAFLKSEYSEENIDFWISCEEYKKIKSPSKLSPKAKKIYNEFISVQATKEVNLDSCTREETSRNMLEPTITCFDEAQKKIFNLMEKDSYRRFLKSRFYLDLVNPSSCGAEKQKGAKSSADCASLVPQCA
MrgX1 ag confirm = MrgX1 receptor agonists, duplicate retest, confirmation, HEK293 cells, Fluo-4 calcium flux; shares compounds with MrgX1 ag; Fluo-4 calcium fluorescence, FDSS; activation, % at 10 µM; actives 78% (n = 600); AID 602412, 2012;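 active = calcium signal rise, corrected for plate position, at least 3 library SD high, with starting brightness within 5 such deviations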; note: reference of the scale not given here
MrgX1 PAM conf = MrgX1 positive allosteric modulators, duplicate retest, confirmation, HEK293 cells, Fluo-4 calcium flux; shares compounds with MrgX1 allo act; Fluo-4 calcium fluorescence, FDSS; activation (ratio percentage), % at 10 µM; actives 13% (n = 1,200); AID 602413, 2012;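 active = ratio at least 3 SD above the weak peptide control, stable starting fluorescence, no direct agonism earlier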;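 note: compound followed by low BAM8-22 agonist challenge near EC20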
HEK293 Ca flux = nonspecific calcium signal in parental HEK293, confirmation, counter-screen for MrgX1 antagonist project, parental HEK293 cells, Fluo-4 calcium flux; shares compounds with MrgX1 antag; Fluo-4 calcium fluorescence, FDSS; fluorescence ratio F(max-min)/F0 at 10 µM; actives 2% (n = 4,000); AID 624111, 2012;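 active = duplicate-averaged calcium fluorescence ratio at least three times the standard deviation of buffer wells, a nonspecific response in parental cells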
HEK293 Ca counter = calcium response in parental HEK293 cells, primary screen, counter-screen for MrgX1 allosteric activator project, cell-based, Fluo-4 calcium flux, duplicate. fluorescence ratio F(max-min)/F0 at 10 µM. actives 0.4% (n = 4,000). Fluo-4 fluorescence ratio; stronger effect = higher value. AID 624114, 2012. shares compounds with MrgX1 antag;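 active = calcium fluorescence ratio, averaged over duplicates, at least 3 SD of the buffer-well ratio, meaning a nonspecific response in receptor-free cells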;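 note: untransfected parental HEK293 lacking MrgX1 used as counterscreen for MrgX1 allosteric activators; fluorescence change taken during the second addition on a kinetic imager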
HEK293 Ca cntr2 = calcium response in parental HEK293 cells, primary screen, counter-screen for MrgX1 agonist project, cell-based, Fluo-4 calcium flux, duplicate, agonist mode; shares compounds with MrgX1 antag; Fluo-4 calcium fluorescence (FDSS); stronger effect = higher value; fluorescence ratio F(max-min)/F0 at 10 µM; actives 8.7% (n = 4,000);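 active = calcium fluorescence ratio at least three times the spread of buffer wells, meaning a non-specific response in parental cells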
Numbers without * were called inactive; i = inactive; . = no result given. A selection: hits, their analogues and other compounds. The true share with any hit is near 3.5%.

SMILES | MrgX1 allo act | MrgX1 antag | RGS4 pot | MrgX1 ag | RGS4 block | MrgX1 ag confirm | HEK293 Ca flux | HEK293 Ca counter | HEK293 Ca cntr2 | others
COc1ccnc(CSC(N)=Nc2ccc(F)cc2)c1 | i | i | i | 75* | i | 383%* | i | i | 75*
CC(C)(C)c1ccc(O)c(/C=N\O)c1 | 38* | i | i | i | i | . | i | i | i | MrgX1 PAM conf=i
Cc1ccc(S(=O)(=O)NC(=S)NC2CCCCC2)cc1 | 10* | i | i | i | i | . | i | i | i | MrgX1 PAM conf=i
COc1cc2c(cc1OC)C(c1ccccc1C(F)(F)F)CC(=O)N2 (stereo not drawn) | i | i | i | 29* | i | i | i | i | i
COc1ccc(-c2cc(C(=O)Nc3c(F)cc(F)cc3Br)no2)cc1 | 8.9* | i | i | i | i | . | i | i | i | MrgX1 PAM conf=i
CC(C)CC(=O)NC(=S)NNC(=O)c1ccc([N+](=O)[O-])cc1 | i | i | i | 81* | i | 280%* | i | i | 72*
CCOC(=O)COc1cc([N+](=O)[O-])cc2cccnc12 | i | i | i | i | i | . | . | . | .
Cc1cc(N2CCN(C)CC2)nc2ccc(NC(=O)c3ccc(Br)o3)cc12 | i | i | i | i | i | . | . | . | .
CN1CCN(c2ccc(CNS(=O)(=O)Cc3ccc(Cl)cc3)cc2)CC1 | i | i | i | i | i | . | . | . | .
CC1(C)Cc2c(c(-c3ccco3)nc3sc4c(NCC5CCCO5)ncnc4c23)CO1 (stereo not drawn) | i | i | i | 49* | i | 208%* | i | i | 45*
COc1cccc(CC2(CO)CCCN(Cc3cnn(-c4ccccc4)c3)C2)c1 (stereo not drawn) | i | i | i | i | i | . | . | . | .
COc1ccc(CCN(C)C(=O)CSc2nc3ncc(Cl)cc3[nH]2)cc1OC | i | i | i | i | i | . | . | . | .
COc1ccc(-c2oc(NC(=O)CSc3ncn[nH]3)c(C#N)c2-c2ccc(OC)cc2)cc1 | i | i | i | i | i | . | . | . | .
COCCNC(=S)N1CCN(C(=O)C(=O)Nc2ccc(C(=O)OC)cc2)CC1 | i | i | i | i | i | . | . | . | .
COc1cccc(C(=O)NC(=S)Nc2ccc(N3CCCC3)cc2)c1 | i | i | i | i | i | . | . | . | .
O=C(NC1CCCC1)C(=O)N(Cc1cccnc1)C(C(=O)NCC1CCCO1)c1ccco1 (stereo not drawn) | i | i | i | i | i | . | . | . | .
CCOc1ccccc1N(CC(=O)N1CCOCC1)S(=O)(=O)c1ccccc1 | i | i | i | 138* | i | 541%* | i | i | 103*
O=C(COC(=O)C1CCN(S(=O)(=O)c2cccs2)CC1)NCc1ccccc1 | i | i | i | i | i | . | . | . | .
CC(C)Cc1cc(C(=O)N2N=C(C(F)F)CC2(O)C(F)F)c2ccccc2n1 (stereo not drawn) | i | i | i | i | i | . | . | . | .
CC(C)/C=C1\CC/C(=C\c2ccc(N(C)C)cc2)C1=O | i | i | i | 101* | i | i | 0.015* | i | 141*
Cc1nc(Nc2ccc(S(N)(=O)=O)cc2)sc1C(=O)Nc1ccccc1 | i | i | i | 32* | i | 227%* | i | i | i
Cc1cc[n+](CC[n+]2ccc(C)cc2)cc1 | i | i | i | i | i | . | . | . | .
CCCn1c(SCC(=O)Nc2ccccc2Cl)n[nH]c1=O | 6.6* | i | i | i | i | . | i | i | i | MrgX1 PAM conf=i
COc1cccc(CNC(=O)CCC2CCCN(c3cc(C)nc(N)n3)C2)c1 (stereo not drawn) | i | i | i | 30* | i | i | i | i | i
Cn1c(=O)c2[nH]c(C3CCCC3)nc2n(C)c1=O | i | i | i | 36* | i | i | i | i | i
SMILES | MrgX1 allo act | MrgX1 antag | RGS4 pot | MrgX1 ag | RGS4 block | MrgX1 ag confirm | HEK293 Ca flux | HEK293 Ca counter | HEK293 Ca cntr2 | others
COc1cc2c(C(=O)N3CCN(c4ccccc4)CC3)c(C)oc2cc1Br | i | i | i | i | i | . | . | . | .
Cc1nc2ccccc2cc1OCc1ccccc1 | 6.6* | i | i | i | i | . | i | i | i | MrgX1 PAM conf=i
CCN1CCCC1CNC(=O)c1cc(OC)c(OC)c(OC)c1 (stereo not drawn) | i | i | i | i | i | . | . | . | .
O=C(NNC(=S)NC(=O)c1ccco1)c1ccc(F)cc1 | i | i | i | 69* | i | 201%* | i | i | 47*
Oc1c(C=NCc2ccc(F)cc2)[nH]c2ccc(Br)c(Cl)c12 | i | i | i | 27* | 5.7* | 332%* | i | i | 71*
Cc1nnc2ccc(-c3ccc(NS(=O)(=O)c4ccc(F)cc4F)cc3)nn12 | 9.7* | i | i | i | i | . | i | i | i | MrgX1 PAM conf=i
CCN(CC)c1ccc(C=C2C(=O)OC3(CCCC3)OC2=O)cc1 | i | i | i | 74* | i | 440%* | i | i | 110*
Cc1ccc(-c2nn(-c3ccccc3)cc2/C=N/n2c(-c3cccs3)n[nH]c2=S)cc1 | i | i | i | i | i | . | . | . | .
CC(C)N1CCc2c(sc(NC(=O)c3ccc4ccccc4c3)c2C(N)=O)C1 | i | i | i | i | i | . | . | . | .
